NR2E3 ag-1: agonists of human nuclear receptor NR2E3 | 320,000 compounds, 0.12% hits | Q9Y5X4 | AID 2300 | GST-NR2E3/biotin-RetCOR TR-FRET, 1536-well | inhibition of corepressor binding, % at 4.78 µM;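 active = percent inhibition above the cutoff of mean plus 3 SD of all tested compounds, set per screening campaign, cut at about 20% in these data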
Target sequence (Q9Y5X4 whole entry, looked up): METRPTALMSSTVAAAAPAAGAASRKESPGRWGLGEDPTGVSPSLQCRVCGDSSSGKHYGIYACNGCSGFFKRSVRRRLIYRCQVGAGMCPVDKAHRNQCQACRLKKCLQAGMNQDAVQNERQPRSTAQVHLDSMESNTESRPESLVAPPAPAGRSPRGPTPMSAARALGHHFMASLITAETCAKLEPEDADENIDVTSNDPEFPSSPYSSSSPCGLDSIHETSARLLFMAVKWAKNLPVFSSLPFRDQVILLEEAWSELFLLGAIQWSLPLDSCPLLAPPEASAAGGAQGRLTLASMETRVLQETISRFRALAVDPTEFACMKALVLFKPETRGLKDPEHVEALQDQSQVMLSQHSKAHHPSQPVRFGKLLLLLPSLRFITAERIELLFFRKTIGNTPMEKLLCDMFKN
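System: GST-tagged NR2E3 plus biotinylated RetCOR corepressor; Buffer or medium: pH 7.5 Tris-based buffer; Probe or stimulus: RetCOR corepressor, biotinylated, 7 nM; Doses: compound at 4.8 µM, single dose; Schedule: 5 h incubation at 4 °C; Technique: time-resolved FRET; Evaluation: percent inhibition of TR-FRET ratio; Replication: one well per compound, singlicate testing.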
PG9 Ab binder: PG9 antibody binding by small molecule. inhibition, % at 6.7 µM. 360,000 compounds, 0.43% hits. TR-FRET gp120-PG9 antibody binding. AID 624416; in the data active = inhibition above about 8.5%
NR2E3 ag-2: activates human NR2E3 receptor. Q9Y5X4. CHO-S Gal4-NCOR/VP16-NR2E3 two-hybrid, luciferase. inhibition of corepressor binding, % at 3.98 µM. 360,000 compounds, 0.35% hits. AID 602229;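 active = inhibition above the mean of all tested compounds plus 3 SD, cut at about 70% in these data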;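 note: higher means lower luciferase signal from less NR2E3 corepressor binding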
NR1D1 modulator: modulators of human Rev-erb alpha DNA binding. Rev-erbα–FITC-DNA binding, fluorescence polarization, 90 min. 370,000 compounds, 0.79% hits. activity, % at 10 µM. AID 1259318. P20393;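 active = activity above about 14%, limit read from the data; passing the limit was not always enough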
PG9 binder conf: PG9 antibody binding, confirmed; shares compounds with PG9 Ab binder; TR-FRET PG9 antibody binding, biochemical; inhibition, % at 6.7 µM; 1,500 compounds, 90% hits; in the data active = inhibition above about 9%
PGV04 Ab binding: PGV04 control antibody binding, counter-screen | shares compounds with PG9 Ab binder | TR-FRET PGV04 antibody-gp120 binding, biochemical | inhibition, % at 6.7 µM | 1,500 compounds, 95% hits | AID 651604; in the data active = inhibition above about 9.5%
PG9 bind DR: PG9 antibody binding, dose response; IC50, µM; 95 tested, under 10 active; shares compounds with PG9 Ab binder; TR-FRET PG9 antibody-gp120 binding inhibition; in the data active = IC50 below about 10 µM
PGV04 binding DR: counter-screen for PG9 binders: binding to control antibody PGV04; AID 651937; TR-FRET binding to control antibody PGV04; shares compounds with PG9 Ab binder; IC50, µM; 95 compounds, 20% hits
PG126 binding DR: counter-screen for PG9 binders: binding to control antibody PG126 | shares compounds with PG9 Ab binder | TR-FRET binding to antibody PG126, counterscreen | IC50, µM | 95 compounds, 20% hits | AID 651939
Hits are given with their value; - = inactive; . = no result shown. Rows were chosen to be rich in hits. Some 1.4% of all compounds tested hit in one or more screens of this group. Cut-off read from the data, not from the text of the source, unless noted: active = IC50 below about 9 µM; inactive = the rest.

SMILES	NR2E3 ag-1	PG9 Ab binder	NR2E3 ag-2	NR1D1 modulator	PG9 binder conf	PGV04 Ab binding	others
COc1ccc2c(Cl)c(C(N)=O)sc2c1	-	18	-	-	26	35
CCCCC(=O)Nc1ccc(C(=O)Nc2ccc(S(=O)(=O)N3CCCC3)cc2)cc1	-	18	-	-	19	38
C1CCN2C[C@@H]3C[C@H](CN4CCCC[C@@H]34)[C@H]2C1	.	.	.	-	.	.
O=C1COc2ccc(C(=O)COC(=O)c3ccc(F)cc3Cl)cc2N1	.	32	-	-	37	47
O=[N+]([O-])c1ccc(Cl)c(CN2CCN(c3ncccn3)CC2)c1	-	-	-	-	.	.
CCOc1ccc(C(=O)Nc2ccc(NC(=O)c3ccco3)c(Cl)c2)cc1Br	-	36	-	-	32	44
c1ccc(-c2nccc(-c3ccc(-n4cnc5ccccc54)cc3)n2)cc1	-	15	-	-	19	14	PG9 bind DR=-;PGV04 binding DR=-;PG126 binding DR=-
CCOc1ccc(/C(O)=C2/C(=O)C(=O)N(c3ccccn3)C2c2ccc(C)cc2)c(C)c1 (stereo not drawn)	-	20	-	-	20	28
COc1cc(NC(=O)C2CCCN(S(=O)(=O)c3ccccc3[N+](=O)[O-])C2)cc(OC)c1 (stereo not drawn)	.	.	.	-	.	.
COc1ccc(C(=O)/C=C2/Sc3cc4c(cc3N2C)OCO4)cc1	-	40	-	-	56	49	PG9 bind DR=-;PGV04 binding DR=2.4;PG126 binding DR=2.4
COc1cc2c(cc1OC)[C@@H](NC(=O)c1ccncc1)[C@H](C)[C@H]2c1ccccc1	.	-	.	-	.	.
CCC(C)n1ncn(-c2ccc(N3CCN(c4ccc(OC[C@H]5CO[C@](Cn6cncn6)(c6ccc(Cl)cc6Cl)O5)cc4)CC3)cc2)c1=O (stereo partly drawn)	.	.	.	-	.	.
COc1ccc(CN(CCN2CCOCC2)C(=O)c2cc(Cl)ccc2F)cc1OC	.	.	.	-	.	.
CCn1c(SCC(=O)Nc2cc(C)on2)nc2sc3c(c2c1=O)CCCC3	-	9.2	-	-	-	24
Cc1ccc(C2/C(=C(/O)c3cnn(-c4ccccc4)c3C)C(=O)C(=O)N2CCN2CCOCC2)o1 (stereo not drawn)	-	-	-	-	.	.
O=C(NCCC1CCCCN1S(=O)(=O)c1ccc(F)cc1)C(=O)Nc1ccccc1F (stereo not drawn)	-	10	-	-	-	-
CCNC(=O)C1(C)CCCN(C(=O)Cc2ccc(OC)c(OC)c2)C1 (stereo not drawn)	.	-	-	-	.	.
COc1cccc(OCCSc2nc3ccccc3c(=O)[nH]2)c1	-	24	-	-	23	31
CCN(CC)C(=O)c1cccc(-c2csc(C(O)c3ccc(F)cc3)n2)c1 (stereo not drawn)	.	-	-	-	.	.
NC[C@@H]1O[C@H](O[C@@H]2[C@@H](CO)OC(O[C@@H]3[C@@H](O)[C@H](N)C[C@H](N)[C@H]3O[C@@H]3O[C@H](CN)[C@@H](O)[C@H](O)[C@H]3N)[C@@H]2O)[C@H](N)[C@@H](O)[C@@H]1O (stereo partly drawn)	.	.	.	-	.	.
Cc1ccc(S(=O)(=O)Nc2nc3ccccc3nc2Nc2cccc(S(=O)(=O)N3CCCC3)c2)cc1	-	9.8	-	-	12	14
O=C(Nc1ccc(Cl)cc1)c1csc(COCCO)n1	.	-	-	-	.	.
COc1ccc(C(=O)COC(=O)c2ccc(-n3cnnn3)cc2)c(OC)c1	-	24	-	-	36	44
CC(C)c1ccc(CC(=O)N2CCC2(C)C(=O)Nc2ccc3c(c2)OCO3)cc1 (stereo not drawn)	.	-	-	-	.	.
C#CCNC(=O)C[C@@H]1C(=O)N(Cc2ccc(OC)cc2)C2=CCN(C(=O)OC(C)(C)C)C[C@]21C(=O)OCC	.	.	.	-	.	.
O=C(c1ccc(NS(=O)(=O)c2ccccc2)cc1)N1CCN(Cc2ccc3c(c2)OCO3)CC1	-	10.9	-	-	-	-
COC(=O)c1ccc(Cn2ccc3ccc(-c4ccc5ccn(Cc6ccccc6)c5c4)cc32)cc1	.	.	.	-	.	.
CCOc1ncccc1C(=O)Nc1ccc(S(=O)(=O)N2CCCC2)cc1	-	9.6	-	-	13	18
COc1ccc(NC(=O)C2Cc3c(-c4ccncc4)ccnc3O2)cc1OC (stereo not drawn)	.	-	-	-	.	.

Screening data deposited in PubChem BioAssay by several laboratories.
